Experimental data as given in ChEMBL document CHEMBL1932932, “Natural product libraries to accelerate the high-throughput discovery of therapeutic leads” (J Nat Prod, 2011).
Converted amounts (≈) assume the structure as drawn. The source made the active and inactive calls. The rule behind the calls is not given here.

Assays:
HeLa [1] = experiment: Stabilization of microtubule in human HeLa cells at 20 ug/ml after 24 hrs by Hoechst staining-based fluorescence microscopic analysis; assay type: functional, cell-based
HeLa [2] = experiment: Induction of microfilament disruption in human HeLa cells at 20 ug/ml after 24 hrs by Hoechst staining-based fluorescence microscopic analysis; assay type: functional, cell-based
Procedure, shortened: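 HeLa cells (1500/well, 384-well) were seeded and incubated overnight at 37 °C, 5% CO2, then samples were pin-transferred. After 24 h cells were fixed in 4% formaldehyde for 20 min, permeabilised with 0.5% Triton X-100 for 10 min and blocked with 2% BSA. Actin was stained with rhodamine-phalloidin and DNA with Hoechst 33342. Images were taken by automated fluorescence microscopy at 10×.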

[3] = system: Trypanosoma brucei brucei; experiment: Antitrypanosomal activity against Trypanosoma brucei brucei clone 427-221a assessed as growth inhibition after 40 hrs by ATP-bioluminescence assay; assay type: functional, organism-based
Procedure, shortened: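 Bloodstream-form parasites (1×10^4/well) were grown in HMI-9 with 10% FBS, 10% Serum Plus and penicillin/streptomycin at 37 °C, 5% CO2. Samples were tested at 12.5 and 1.25 µg/mL, or serially diluted 25–0.001 µg/mL for IC50, at 0.5% final DMSO. Incubation was 40 h. ATP was read by CellTiter-Glo. Log10 signals were converted to % inhibition against 0.5% DMSO and 50 µM thimerosal controls, and curves were fitted.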

MDA-MB-435 = experiment: Antiproliferative activity against human MDA-MB-435 cells assessed as cell viability after 96 hrs by CellTiter-Glo luminescence assay; assay type: functional, cell-based; conditions: MDA-MB-435, 96 h
Procedure, shortened: (§1)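 Cells grown in 96-well plates with no compound or continuous exposure to 1.5–50 000 nM for 96 h. Growth was read by CellTiter-Glo luminescence. IC50 is the concentration giving 50% growth inhibition versus untreated cells. Two separate replicate experiments were run.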

HT-29 = experiment: Antiproliferative activity against human HT-29 cells assessed as cell viability after 96 hrs by CellTiter-Glo luminescence assay; assay type: functional, cell-based; conditions: HT-29, 96 h; procedure, shortened: as §1
[4] = Antiproliferative activity against human H522-T1 cells assessed as cell viability after 96 hrs by CellTiter-Glo luminescence assay; assay type: functional, cell-based; conditions: H522-T1, 96 h; procedure, shortened: as §1
U-937 = experiment: Antiproliferative activity against human U937 cells assessed as cell viability after 96 hrs by CellTiter-Glo luminescence assay; assay type: functional, cell-based; conditions: U-937, 96 h; procedure, shortened: as §1
RAW264.7 [5] = experiment: Cytotoxicity against mouse RAW264.7 cells assessed as cell viability […] by MTT assay; assay type: functional; conditions: in the assay text read “20 hrs” for “24 hrs”
Procedure, shortened: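 MTT test on extracts at 10 µg/mL and library fractions at 20 µg/mL, dissolved in DMSO. RAW264.7 cells were exposed for 20 h. MTT was then added for 2 h, the medium removed, formazan dissolved in DMSO, and absorbance read at 570 nm.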

PC-3 = experiment: Cytotoxicity against human PC3 cells assessed as cell viability at 10 uM after 24 hrs by MTT assay; assay type: functional, cell-based
RAW264.7 [6] = experiment: Cytotoxicity against mouse RAW264.7 cells assessed as cell viability at 10 uM after 20 hrs by MTT assay

IC50 [3] [µg/mL]	IC50 (MDA-MB-435) [µg/mL]	IC50 (HT-29) [µg/mL]	IC50 (U-937) [µg/mL]	Compound	Activity (HeLa [1])	Activity (HeLa [2])	IC50 [4] [µg/mL]	Activity (RAW264.7 [5]) [µM]	Activity (PC-3)	Activity (RAW264.7 [6])
> 10	> 2.5	> 2.5	> 2.5	COC(=O)/C=C1/CC[C@]2(C)[C@@H](C)CCC[C@]2(C)C1=O [METHYL AIGNOPSANOATE]	inactive	inactive	> 2.5	–	–	–
4.8 (≈ 11.4 µM)	> 2.5	> 2.5	> 2.5	C/C(=C/C(=O)O)CC/C=C/C=C\[C@@H](C)CC[C@@H](O)CCCC(=O)c1csc(=O)[nH]1 [APO LATRUNCULIN T]	inactive	inactive	> 2.5	–	–	–
–	–	–	–	C[C@]12CCC[C@](C)(C(=O)O)[C@@H]1CC[C@@]1(C)c3cocc3CC[C@H]21	–	–	–	>90	–	–
> 10	> 2.5	> 2.5	> 2.5	C=C1C[C@H](C)C[C@@H]2CC=C[C@@H](C/C=C\C(=O)O[C@H]3C[C@@H](O[C@@]3(/C=C/[C@@H]3CC(C)=CCO3)OC)[C@@H](O)[C@@H](O)C1)O2	–	Active	> 2.5	–	–	–
1 (≈ 2.29 µM)	> 2.5	0.8 (≈ 1.83 µM)	1.18 (≈ 2.7 µM)	C/C1=C/C(=O)O[C@@H]2C[C@@H](CC[C@H](C)/C=C\CC(=O)CC1)O[C@@](O)([C@@H]1CSC(=O)N1)C2 [LATRUNCULONE B]	Active	inactive	0.8 (≈ 1.83 µM)	–	–	–
–	–	–	–	COc1cccc2c1C(=O)c1c(O)c3c(c(O)c1C2=O)C[C@@](O)(C(=O)CO)C[C@@H]3O[C@H]1C[C@H](N)[C@H](O)[C@H](C)O1	–	–	–	–	Active	Active
0.09 (≈ 0.198 µM)	> 2.5	0.65 (≈ 1.43 µM)	0.31 (≈ 0.68 µM)	C/C1=C/C(=O)O[C@@H]2C[C@@H](CC[C@H](C)/C=C\[C@H](O)[C@@H](O)CC1)O[C@@](O)([C@@H]1CSC(=O)N1)C2 [LATRUNCULOL A]	Active	inactive	0.76 (≈ 1.67 µM)	–	–	–
> 10	> 2.5	> 2.5	> 2.5	C[C@H]1CCC[C@]2(C)C(=O)[C@H](C(O)C(=O)O)CC[C@]12C (some centres undefined) [AIGNOPSANOIC ACID B]	inactive	inactive	> 2.5	–	–	–
1.4 (≈ 2.65 µM)	> 2.5	> 2.5	> 2.5	C=C1C[C@H](C)C[C@@H]2CC=C[C@@H](C/C=C\C(=O)O[C@H]3C[C@@H](O[C@H]3/C=C/[C@@H]3CC(C)=CC(=O)O3)[C@@H](O)[C@@H](O)C1)O2 [FIIJIANOLIDE D]	inactive	Active	> 2.5	–	–	–
6.5 (≈ 26 µM)	> 2.5	> 2.5	> 2.5	C[C@H]1CCC[C@]2(C)C(=O)/C(=C\C(=O)O)CC[C@]12C [AIGNOPSANOIC ACID A]	inactive	inactive	> 2.5	–	–	–
> 10	> 2.5	> 2.5	> 2.5	COC(CC1=CC[C@]2(C)[C@@H](C)CCC[C@]2(C)C1=O)OC [AIGNOPSANE KETAL]	inactive	inactive	> 2.5	–	–	–
3.6 (≈ 8.23 µM)	> 2.5	> 2.5	> 2.5	C/C1=C/C(=O)O[C@@H]2C[C@@H](CC[C@H](C)/C=C\C(=O)CCC1)O[C@@](O)([C@@H]1CSC(=O)N1)C2	inactive	inactive	> 2.5	–	–	–
2 (≈ 4.26 µM)	> 2.5	> 2.5	> 2.5	CO[C@H]1/C=C\[C@@H](C)CC[C@@H]2C[C@H](C[C@](O)([C@@H]3CSC(=O)N3)O2)OC(=O)/C=C(/C)CC[C@@H]1O [LATRUNCULOL B]	Active	inactive	> 2.5	–	–	–
> 10	> 2.5	> 2.5	> 2.5	CCCCCCC(C)CCCCCCCCCOC[C@H](O)COC1[C@@H](O)[C@H](O)[C@@H](O)[C@@H]1O (some centres undefined) [SACROTRIDE A]	inactive	inactive	> 2.5	–	–	–

Compound	IC50 [3] [µg/mL]	IC50 (MDA-MB-435) [µg/mL]	IC50 (HT-29) [µg/mL]	IC50 (U-937) [µg/mL]	Activity (HeLa [1])	Activity (HeLa [2])	IC50 [4] [µg/mL]	Activity (RAW264.7 [5]) [µM]	Activity (PC-3)	Activity (RAW264.7 [6])
C/C1=C/C(=O)O[C@@H]2C[C@@H](CC[C@H](C)/C=C\C=C\CC1)O[C@@](O)([C@@H]1CSC(=O)N1)C2 [LATRUNCULIN A]	1.2 (≈ 2.85 µM)	0.04 (≈ 0.0949 µM)	0.08 (≈ 0.19 µM)	0.07 (≈ 0.166 µM)	Active	inactive	0.06 (≈ 0.142 µM)	–	–	–
C=C1C[C@H](C)C[C@@H]2CC=C[C@@H](C/C=C\C(=O)O[C@H]3C[C@@H](O[C@H]3/C=C/[C@@H]3CC(C)=CCO3)[C@@H](O)[C@@H](O)C1)O2 [FIJIANOLIDE A]	1.4 (≈ 2.72 µM)	0.02 (≈ 0.0389 µM)	0.04 (≈ 0.0777 µM)	0.03 (≈ 0.0583 µM)	inactive	Active	0.02 (≈ 0.0389 µM)	–	–	–
C=CC/C=C\Cc1csc(C(C)(C)[C@H](O)C/C=C\C(=C)CCNC(=O)OC)n1 [MYCOTHIAZOLE]	6.7 (≈ 16.6 µM)	1 (≈ 2.47 µM)	0.7 (≈ 1.73 µM)	0.01 (≈ 0.0247 µM)	inactive	inactive	1 (≈ 2.47 µM)	–	–	–
C=C1C[C@H](C)C[C@@H]2CC=C[C@@H](C/C=C\C(=O)O[C@H]([C@@H](O)/C=C/[C@@H]3CC(C)=CCO3)C[C@@H]3O[C@H]3[C@@H](O)C1)O2 [FIJIANOLIDE B]	0.08 (≈ 0.155 µM)	0.002 (≈ 0.00389 µM)	0.003 (≈ 0.00583 µM)	0.003 (≈ 0.00583 µM)	inactive	Active	0.002 (≈ 0.00389 µM)	–	–	–
